From PubChem BioAssay AID504789 (Broad Institute, 2011) come the findings set out here.

The structures appear in SMILES notation. Results filed as inconclusive are left out. Activity calls are given as the source filed them.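 How the source made its calls: active means compound whose fitted half-maximal dose lies within ten times its top tested dose in every test run, killing cells; inconclusive means test runs disagree, or a run gives an unclear call; inactive means every test run inactive.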

As usually defined, the AC50 is the concentration giving half of the maximal activity seen.

The test system of one experiment is HMLE_sh_eGFP viability, CellTiter-Glo luminescence, 72 h. As to the kind of experiment: cytotoxicity in control HMLE_sh_eGFP cells, dose response, counter-screen for breast cancer stem cell project, cell-based, luminescence, dry powder, set 7 (AID 504789).
Conditions: not given
In outline:
(§1)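 System: HMLE_sh_eGFP control cells | Input: 2000 cells/well | Buffer or medium: Medium without serum | Timing: About 70–74 h compound exposure, 37 °C | Signal: ATP luminescence with CellTiter-Glo diluted 1:3 in PBS | Controls: DMSO neutral control and 160 µM puromycin positive control, every plate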
With `CC(C)c1ccc(/C=C/C(=O)n2ccc(-c3ccc[nH]3)n2)cc1`, the AC50 is 10.7 µM.

Regarding `Cc1cccc(NCc2ccc(C(=O)Nc3nc(C)cs3)o2)n1`, the AC50 was 21.9 µM.

On to `Cc1csc(NC(=O)c2cccc(COc3ccccc3F)c2)n1`, for which the AC50 is 12.4 µM.

`Cc1csc(NC(=O)c2ccc(COc3cccc(OC(F)(F)F)c3)o2)n1`: the AC50 is 3.01 µM.

Regarding `Cc1cccc(NCc2cccc(C(=O)Nc3nc(C)cs3)c2)n1`, the AC50 was 25 µM.

With `Cc1csc(NC(=O)c2cccc(COc3cccc(F)c3)c2)n1`, the AC50 was 2.2 µM.

Consider `Cc1csc(NC(=O)c2cccc(COc3cccc(Cl)c3)c2)n1`, for which the AC50 was 3.87 µM.

`Cc1cccc(OCc2cccc(C(=O)Nc3nc(C)cs3)c2)c1`: the AC50 was 11.9 µM.

`COc1cccc2c1C(=O)c1c(O)c3c(c(O)c1C2=O)C[C@@](O)(C(=O)CO)C[C@@H]3OC1C[C@H](N)[C@H](O)[C@H](C)O1` (some centres not stated): the AC50 is 0.068 µM.

Tested on in a further experiment: not listed separately
The experiment is described as above. To be noted: HMLE_sh_eGFP viability, CellTiter-Glo luminescence, 72 h; at 19.5 µM (top of the series). In outline:
as §1
In general terms: In ATP-based viability assays light output follows the ATP content of the culture.
Take `O=C(O)COc1ccc(Cl)cc1Cl`: the activity change, negative = cytotoxicity is -6.56% (inactive).

On to `O=C(COc1ccc(Cl)cc1Cl)n1ccc(-c2ccc[nH]2)n1`, for which the activity change, negative = cytotoxicity is 27.2% (inactive).

Turning to `Cc1csc(NC(=O)c2ccc(CNc3ncccc3F)o2)n1`, the activity change, negative = cytotoxicity is 3.58% (inactive).

Take `COc1cc(C(C)C)ccc1/C=C/C(=O)NC1=NCCS1`: the activity change, negative = cytotoxicity was 10.3% (inactive).

As for `O=C(COc1ccc(Cl)cc1Cl)Nc1nccs1`, the activity change, negative = cytotoxicity was 0.602% (inactive).

Consider `Cc1csc(NC(=O)c2cccc(CNc3ccccn3)c2)n1`, for which the activity change, negative = cytotoxicity is -7.38% (inactive).

Regarding `Cc1ccnc(NCc2ccc(C(=O)Nc3nc(C)cs3)o2)c1`, the activity change, negative = cytotoxicity is -1.56% (inactive).

Turning to `Cc1cccc(/C=C/C(=O)NC2=NCCS2)c1`, the activity change, negative = cytotoxicity was 23.8% (inactive).

For `O=C(COc1ccc(Cl)cc1Cl)N/N=C/c1ccccc1`, the activity change, negative = cytotoxicity is 11.1% (inactive).

`N#Cc1cccc(/C=C/C(=O)NC2=NCCS2)c1`: the activity change, negative = cytotoxicity is -7.41% (inactive).

Take `CC(C)c1ccc(/C=C/C(=O)N2CC(F)(F)C2)cc1`: the activity change, negative = cytotoxicity was 11.1% (inactive).

Take `CCc1ccc(/C=C/C(=O)NC2=NCCS2)cn1`: the activity change, negative = cytotoxicity is -2.79% (inactive).

In the case of `O=C(COc1ccc(Cl)cc1Cl)NC1=NCCS1`, the activity change, negative = cytotoxicity is -6.79% (inactive).

Consider `N#Cc1ccccc1/C=C/C(=O)NC1=NCCS1`, for which the activity change, negative = cytotoxicity was 5.88% (inactive).

Consider `CC(C)c1ccc(C#CC(=O)NC2=NCCS2)cc1`, for which the activity change, negative = cytotoxicity was 6.05% (inactive).

As to `Cc1csc(NC(=O)c2ccc(COc3ncccc3F)o2)n1`, the activity change, negative = cytotoxicity was -4.8% (inactive).

With `O=C(c1ccc(COc2ccccc2)o1)n1ccc(-c2ccc[nH]2)n1`, the activity change, negative = cytotoxicity was 10.5% (inactive).

In the case of `Cc1csc(NC(=O)c2ccc(COc3cccnc3)o2)n1`, the activity change, negative = cytotoxicity is 17.4% (inactive).

As for `CN(C)C(=N)N=C(N)N`, the activity change, negative = cytotoxicity is 15.9% (inactive).

With `O=C(COc1c(Cl)cc(Cl)cc1Cl)N/N=C/c1ccc[nH]1`, the activity change, negative = cytotoxicity was 17.5% (inactive).

Take `CC(C)c1ccc(/C=C\C(=O)NC2=NCCS2)cc1`: the activity change, negative = cytotoxicity is -12.1% (inactive).

As for `COc1cc(OC(C)C)ccc1/C=C/C(=O)NC1=NCCS1`, the activity change, negative = cytotoxicity was 25% (inactive).

Take `O=C(c1ccc(COc2ccccc2)o1)N1CC(F)(F)C1`: the activity change, negative = cytotoxicity is 13.3% (inactive).
